Assay [1] deals with Nitric oxide synthase, inducible (Homo sapiens, UniProt P35228). Description: Inhibition of human recombinant iNOS using 1 mM […] and 2 uM L-arginine after 30 mins. The gist of the method: (§1)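 Recombinant human NOS, scintillation proximity kit. Buffer: 50 mM Tris pH 7.4, 1.0 mM NADPH, 3.8 μM each of FMN, FAD and tetrahydrobiopterin, 2.0 mM DTT, 2.0 μM L-arginine. eNOS and nNOS buffer also had 20 μg/mL calmodulin and 1 mM CaCl2. Started with [3H]arginine, 30 min at room temperature, stopped with yttrium-silicate arginine-binding beads, counted after 2 h settling. IC50 mean ± SD, N ≥ 3.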
Sequence of Nitric oxide synthase, inducible (P35228 whole entry): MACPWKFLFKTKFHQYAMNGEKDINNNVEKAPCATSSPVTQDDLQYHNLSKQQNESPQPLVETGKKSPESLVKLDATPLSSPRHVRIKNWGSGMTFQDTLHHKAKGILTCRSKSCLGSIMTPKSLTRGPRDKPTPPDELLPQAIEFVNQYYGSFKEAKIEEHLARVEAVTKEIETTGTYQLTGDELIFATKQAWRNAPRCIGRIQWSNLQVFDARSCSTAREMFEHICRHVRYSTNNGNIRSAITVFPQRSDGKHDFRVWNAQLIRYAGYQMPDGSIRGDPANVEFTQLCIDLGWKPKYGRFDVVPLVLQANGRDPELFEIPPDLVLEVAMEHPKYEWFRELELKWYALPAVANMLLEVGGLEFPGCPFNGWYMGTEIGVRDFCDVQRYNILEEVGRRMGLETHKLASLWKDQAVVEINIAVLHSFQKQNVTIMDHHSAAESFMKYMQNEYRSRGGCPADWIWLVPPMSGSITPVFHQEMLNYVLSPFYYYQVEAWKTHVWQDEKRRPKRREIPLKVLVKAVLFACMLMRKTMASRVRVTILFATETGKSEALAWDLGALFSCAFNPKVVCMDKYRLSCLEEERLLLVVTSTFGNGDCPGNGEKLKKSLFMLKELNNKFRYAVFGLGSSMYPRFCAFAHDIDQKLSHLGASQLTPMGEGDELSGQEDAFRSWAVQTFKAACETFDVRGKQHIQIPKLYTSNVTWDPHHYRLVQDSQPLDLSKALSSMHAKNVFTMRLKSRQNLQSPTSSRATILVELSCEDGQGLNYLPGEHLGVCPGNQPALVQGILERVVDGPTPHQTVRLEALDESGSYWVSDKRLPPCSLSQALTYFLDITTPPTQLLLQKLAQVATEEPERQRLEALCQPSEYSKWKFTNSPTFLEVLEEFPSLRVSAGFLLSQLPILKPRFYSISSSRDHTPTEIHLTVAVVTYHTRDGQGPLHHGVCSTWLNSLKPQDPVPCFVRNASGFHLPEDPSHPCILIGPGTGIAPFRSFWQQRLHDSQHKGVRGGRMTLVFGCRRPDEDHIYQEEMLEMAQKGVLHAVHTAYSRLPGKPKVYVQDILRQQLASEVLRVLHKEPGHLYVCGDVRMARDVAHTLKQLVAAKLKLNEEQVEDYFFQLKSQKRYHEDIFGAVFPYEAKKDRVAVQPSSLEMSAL

Another assay concerns the target T1, Nitric oxide synthase 3 (Homo sapiens, UniProt P29474).
T1 sequence (P29474 whole entry): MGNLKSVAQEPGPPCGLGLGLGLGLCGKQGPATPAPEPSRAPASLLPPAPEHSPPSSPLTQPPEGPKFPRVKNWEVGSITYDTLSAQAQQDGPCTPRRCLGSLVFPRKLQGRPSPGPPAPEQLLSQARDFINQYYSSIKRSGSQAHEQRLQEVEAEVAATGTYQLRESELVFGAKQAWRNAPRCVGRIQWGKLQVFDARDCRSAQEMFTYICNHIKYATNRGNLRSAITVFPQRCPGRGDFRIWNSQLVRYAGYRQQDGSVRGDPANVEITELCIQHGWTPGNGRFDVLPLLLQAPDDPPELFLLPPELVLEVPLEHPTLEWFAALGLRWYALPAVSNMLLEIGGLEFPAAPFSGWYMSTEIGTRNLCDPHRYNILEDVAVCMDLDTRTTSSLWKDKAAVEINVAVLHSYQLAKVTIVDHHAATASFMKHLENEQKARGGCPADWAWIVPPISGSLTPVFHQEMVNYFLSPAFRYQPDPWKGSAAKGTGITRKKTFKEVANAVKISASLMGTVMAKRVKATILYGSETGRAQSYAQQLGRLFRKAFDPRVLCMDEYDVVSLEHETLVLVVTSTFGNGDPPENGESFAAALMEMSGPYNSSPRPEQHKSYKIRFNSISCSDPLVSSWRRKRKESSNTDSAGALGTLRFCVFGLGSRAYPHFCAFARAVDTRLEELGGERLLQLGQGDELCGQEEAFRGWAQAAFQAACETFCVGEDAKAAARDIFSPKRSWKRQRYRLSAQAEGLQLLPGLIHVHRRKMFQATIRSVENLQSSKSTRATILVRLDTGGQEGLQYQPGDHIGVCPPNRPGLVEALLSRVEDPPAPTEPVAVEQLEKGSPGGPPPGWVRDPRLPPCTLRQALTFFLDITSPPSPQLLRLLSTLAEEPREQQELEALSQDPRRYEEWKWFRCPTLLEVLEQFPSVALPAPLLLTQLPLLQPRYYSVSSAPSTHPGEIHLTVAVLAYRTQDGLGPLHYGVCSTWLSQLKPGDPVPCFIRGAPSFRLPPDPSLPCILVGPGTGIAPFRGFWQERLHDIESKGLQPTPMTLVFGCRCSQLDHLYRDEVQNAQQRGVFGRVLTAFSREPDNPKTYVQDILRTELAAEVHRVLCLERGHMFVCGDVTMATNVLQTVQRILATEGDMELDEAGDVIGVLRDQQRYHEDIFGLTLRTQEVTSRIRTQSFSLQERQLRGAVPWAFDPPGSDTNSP
Description: Inhibition of human recombinant eNOS using 1 mM […] and 2 uM L-arginine after 30 mins. The gist of the method:
as §1

For another assay, the target named is Nitric oxide synthase 1 (Homo sapiens, UniProt P29475). Description: Inhibition of human recombinant nNOS using 1 mM […] and 2 uM L-arginine after 30 mins. The gist of the method:
as §1

Molecules are shown by their SMILES. pIC50: −log10 of the molar value.

Sequence of Nitric oxide synthase 1 (P29475 whole entry): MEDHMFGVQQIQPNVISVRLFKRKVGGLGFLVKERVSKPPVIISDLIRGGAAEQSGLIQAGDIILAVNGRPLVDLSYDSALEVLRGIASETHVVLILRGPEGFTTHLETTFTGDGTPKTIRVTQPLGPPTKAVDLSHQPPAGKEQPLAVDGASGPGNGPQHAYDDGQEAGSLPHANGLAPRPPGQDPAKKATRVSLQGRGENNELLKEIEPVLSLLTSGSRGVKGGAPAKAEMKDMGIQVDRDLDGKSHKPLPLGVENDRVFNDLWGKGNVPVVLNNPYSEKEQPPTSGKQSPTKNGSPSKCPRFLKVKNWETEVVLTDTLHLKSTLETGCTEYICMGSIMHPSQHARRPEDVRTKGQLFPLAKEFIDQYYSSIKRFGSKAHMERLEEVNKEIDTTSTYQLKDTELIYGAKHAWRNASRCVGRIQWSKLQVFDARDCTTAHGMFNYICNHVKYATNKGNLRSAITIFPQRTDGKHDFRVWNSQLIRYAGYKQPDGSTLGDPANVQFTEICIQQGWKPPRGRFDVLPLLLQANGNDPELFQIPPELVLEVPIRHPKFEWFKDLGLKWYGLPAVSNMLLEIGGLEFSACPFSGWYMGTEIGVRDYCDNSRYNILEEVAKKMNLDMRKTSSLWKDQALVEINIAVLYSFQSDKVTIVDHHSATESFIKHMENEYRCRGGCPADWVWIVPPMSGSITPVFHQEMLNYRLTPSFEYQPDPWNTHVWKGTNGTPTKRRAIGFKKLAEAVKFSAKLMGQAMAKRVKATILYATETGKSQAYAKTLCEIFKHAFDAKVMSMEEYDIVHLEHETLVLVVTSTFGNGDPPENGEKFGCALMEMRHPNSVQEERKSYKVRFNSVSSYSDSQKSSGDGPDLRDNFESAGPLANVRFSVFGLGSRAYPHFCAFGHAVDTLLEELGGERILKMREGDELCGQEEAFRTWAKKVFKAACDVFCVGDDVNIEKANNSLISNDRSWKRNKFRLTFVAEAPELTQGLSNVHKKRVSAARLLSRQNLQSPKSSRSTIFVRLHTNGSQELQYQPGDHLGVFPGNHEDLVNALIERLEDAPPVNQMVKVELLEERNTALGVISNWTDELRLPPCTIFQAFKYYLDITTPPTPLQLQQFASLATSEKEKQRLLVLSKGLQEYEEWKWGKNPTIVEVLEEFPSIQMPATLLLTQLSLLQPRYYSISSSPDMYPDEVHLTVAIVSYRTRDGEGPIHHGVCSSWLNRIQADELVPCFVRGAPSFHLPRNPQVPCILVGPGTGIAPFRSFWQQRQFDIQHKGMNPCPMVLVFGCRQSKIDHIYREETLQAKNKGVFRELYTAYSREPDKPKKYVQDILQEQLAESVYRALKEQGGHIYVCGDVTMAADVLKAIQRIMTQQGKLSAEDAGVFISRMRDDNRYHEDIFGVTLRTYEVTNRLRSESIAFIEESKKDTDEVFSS

`CSCCC(C)Cc1cc(C)cc(N)n1` (stereo not drawn): in assay [1], the pIC50 was less than 5.30.
The same measure, in the same setting: the figure for `Cc1cc(N)nc(CC(C)CCF)c1` (stereo not drawn) is 6.14; for `Cc1cc(N)nc(CC(C)O)c1` (stereo not drawn) it is 5.75.
Regarding `Cc1cc(N)nc(CC(C)F)c1` (stereo not drawn), the negative-log IC50 (pIC50) in assay [1] is 6.66; on Nitric oxide synthase 3, 5.82.
With `COC(C)Cc1cc(C)cc(N)n1` (stereo not drawn), in assay [1], the pIC50 is less than 5.30.
Still for that read-out and setting: the figure for `C/C=C/c1cc(C)cc(N)n1` is 6.55; for `Cc1cc(N)nc(CC(C)OCCF)c1` (stereo not drawn) it is less than 5.30; for `COCCC(C)Cc1cc(C)cc(N)n1` (stereo not drawn) it is less than 5.30.
As to `Cc1cc(N)nc(CCCF)c1`, the figures for the negative-log IC50 (pIC50) (in assay [1]; at Nitric oxide synthase 3; on Nitric oxide synthase 1) were 7.24, 5.85 and 6.29, respectively.
For the molecule `Cc1cc(N)nc(CCCCF)c1`, in assay [1], the pIC50 is 6.77.

For orientation: pIC50 means −log10 of the IC50, conventionally taken in molar units.

The values above are taken from ChEMBL document CHEMBL1153433, “Design and synthesis of 2-amino-4-methylpyridine analogues as inhibitors for inducible nitric oxide synthase and in vivo evaluation of [18F]6-(2-fluoropropyl)-4-methyl-pyridin-2-amine as a potential PET tracer for inducible nitric oxide synthase” (J Med Chem, 2009).
